Measurements: ChEMBL document CHEMBL4411315, “Discovery of Novel Dual Histone Deacetylase and Mammalian Target of Rapamycin Target Inhibitors as a Promising Strategy for Cancer Therapy” (J Med Chem, 2019)
Each block holds one compound with its values, some of them ahead of it. The source made the active and inactive calls. No cut-off for these calls is given here.

Tests used:
Histone deacetylase 3 = Histone deacetylase 3 (Homo sapiens, UniProt O15379); assay: Inhibition of recombinant full length HDAC3 (unknown origin) using Ac-peptide-AMC as substrate preincubated for 15 mins followed by substrate addition and measured after 1 hr by fluorescence assay
MM1.S [1] = assay: Antiproliferative activity against human MM1S cells after 72 hrs by MTT assay; format: functional, cell-based
MCF7 = assay: Antiproliferative activity against human MCF7 cells after 72 hrs by MTT assay; format: functional, cell-based; details: MCF7, 72 h
[2] = biological target: Polyamine deacetylase HDAC10 (Homo sapiens, UniProt Q969S8); assay: Inhibition of recombinant full length N-terminal FLAG-tagged human HDAC10 expressed in baculovirus infected sf9 cells using Ac-peptide-AMC as substrate preincubated for 15 mins followed by substrate addition and measured after 1 hr by fluorescence assay
HCT-116 = assay: Antiproliferative activity against human HCT116 cells after 72 hrs by MTT assay; format: functional, cell-based; details: HCT-116, 72 h
Raji = assay: Antiproliferative activity against human Raji cells after 72 hrs by MTT assay; format: functional, cell-based
Outline: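 Log-phase cells were plated at 10000-15000 per well and exposed to serial concentrations after 24 h for 72 h. Read-out was MTT for 1-3 h, then 20% SDS overnight and absorbance at 570 nm. IC50 was calculated from growth versus untreated control, as mean ± SEM of at least three independent experiments.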

[3] = biological target: Protein deacetylase HDAC6 (Homo sapiens, UniProt Q9UBN7); assay: Inhibition of recombinant full length HDAC6 (unknown origin) using Ac-peptide-AMC as substrate preincubated for 15 mins followed by substrate addition and measured after 1 hr by fluorescence assay
[4] = biological target: T1, PI3-kinase p110-alpha/p85-alpha (Homo sapiens) (UniProt P27986+P42336); assay: Inhibition of recombinant human full length N-terminal His-tagged/untagged p110alpha/p85alpha expressed in baculovirus expression system at 500 nM using PIP2 as substrate after 1 hr by Kinase-Glo reagent-based assay relative to control
[5] = biological target: T2, Serine/threonine-protein kinase mTOR (Homo sapiens, UniProt P42345); assay: Inhibition of recombinant N-terminal FLAG-tagged human mTOR (1362 to end residues) using ULight-4E-BP1 (Thr37/46) peptide as substrate after 1 hr by fluorescence assay
Outline: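 mTOR enzyme, ATP, compound and ULight-4E-BP1 (Thr37/46) peptide in kinase buffer were incubated 1 h at room temperature. EDTA quench plus Eu-anti-phospho-4E-BP1 antibody was added and equilibrated 1 h. TR-FRET was read at excitation 320 or 340 nm and emission 665 nm. Curves were fitted, and values are means of at least two experiments.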

Histone deacetylase 1 = Histone deacetylase 1 (Homo sapiens, UniProt Q13547); assay: Inhibition of recombinant full length HDAC1 (unknown origin) using Ac-peptide-AMC as substrate preincubated for 15 mins followed by substrate addition and measured after 1 hr by fluorescence assay
Histone deacetylase 8 = Histone deacetylase 8 (Homo sapiens, UniProt Q9BY41); assay: Inhibition of recombinant full length C-terminal His-tagged human HDAC8 expressed in baculovirus expression system using Ac-peptide-AMC as substrate preincubated for 15 mins followed by substrate addition and measured after 1 hr by fluorescence assay
Histone deacetylase 2 = Histone deacetylase 2 (Homo sapiens, UniProt Q92769); assay: Inhibition of recombinant full length human HDAC2 expressed in baculovirus expression system using Ac-peptide-AMC as substrate preincubated for 15 mins followed by substrate addition and measured after 1 hr by fluorescence assay
[6] = biological target: T2, Serine/threonine-protein kinase mTOR; assay: Inhibition of recombinant N-terminal FLAG-tagged human mTOR (1362 to end residues) at 500 nM using ULight-4E-BP1 (Thr37/46) peptide as substrate after 1 hr by fluorescence assay relative to control
MV4-11 [7] = assay: Induction of apoptosis in human MV4-11 cells assessed as necrotic cells at 1 uM after 48 hrs by Annexin V-FITC/propidium iodide staining-based flow cytometric analysis (reference value: 0.17%); format: functional
OCI-AML-3 = assay: Antiproliferative activity against human OCI-AML3 cells after 72 hrs by MTT assay; format: functional, cell-based; details: OCI-AML-3, 72 h
MM1.S [8] = assay: Induction of apoptosis in human MM1S cells assessed as late apoptotic cells at 1 uM after 48 hrs by Annexin V-FITC/propidium iodide staining-based flow cytometric analysis (reference value: 0.42%); format: functional
MV4-11 [9] = assay: Induction of apoptosis in human MV4-11 cells assessed as early apoptotic cells at 0.3 uM after 48 hrs in presence of 1 uM SAHA by Annexin V-FITC/propidium iodide staining-based flow cytometric analysis (reference value: 10.7%); format: functional
MV4-11 [10] = assay: Induction of apoptosis in human MV4-11 cells assessed as viable cells at 0.3 uM after 48 hrs in presence of 1 uM SAHA by Annexin V-FITC/propidium iodide staining-based flow cytometric analysis (reference value: 84.1%); format: functional
OCI-AML2 = assay: Antiproliferative activity against human OCI-AML2 cells after 72 hrs by MTT assay; format: functional, cell-based; details: OCI-AML2, 72 h
[11] = biological target: T2, Serine/threonine-protein kinase mTOR; details: MV4-11, 1 to 10 uM
MM1.S [12] = assay: Induction of apoptosis in human MM1S cells assessed as viable cells at 0.3 uM after 48 hrs in presence of 1 uM SAHA by Annexin V-FITC/propidium iodide staining-based flow cytometric analysis (reference value: 98.9%); format: functional
MV4-11 [13] = assay: Antiproliferative activity against human MV4-11 cells after 72 hrs by MTT assay; format: functional, cell-based; details: MV4-11, 72 h
MV4-11 [14] = assay: Induction of apoptosis in human MV4-11 cells assessed as late apoptotic cells at 1 uM after 48 hrs by Annexin V-FITC/propidium iodide staining-based flow cytometric analysis (reference value: 5.03%); format: functional
MM1.S [15] = assay: Induction of apoptosis in human MM1S cells assessed as early apoptotic cells at 0.3 uM after 48 hrs in presence of 1 uM SAHA by Annexin V-FITC/propidium iodide staining-based flow cytometric analysis (reference value: 0.38%); format: functional
MM1.S [16] = assay: Induction of apoptosis in human MM1S cells assessed as early apoptotic cells at 1 uM after 48 hrs by Annexin V-FITC/propidium iodide staining-based flow cytometric analysis (reference value: 0.38%); format: functional
MM1.S [17] = assay: Induction of apoptosis in human MM1S cells assessed as viable cells at 1 uM after 48 hrs by Annexin V-FITC/propidium iodide staining-based flow cytometric analysis (reference value: 98.9%); format: functional; details: Homo sapiens, MM1.S, 48 h; read-out: Activity
[18] = biological target: T2, Serine/threonine-protein kinase mTOR; details: MV4-11, 10 uM
MV4-11 [19] = assay: Induction of apoptosis in human MV4-11 cells assessed as viable cells at 1 uM after 48 hrs by Annexin V-FITC/propidium iodide staining-based flow cytometric analysis (reference value: 84.1%); format: functional; details: Homo sapiens, MV4-11, 48 h; read-out: Activity
MV4-11 [20] = assay: Induction of apoptosis in human MV4-11 cells assessed as late apoptotic cells at 0.3 uM after 48 hrs in presence of 1 uM SAHA by Annexin V-FITC/propidium iodide staining-based flow cytometric analysis (reference value: 5.03%); format: functional
[21] = Toxicity against NOD/SCID mouse xenografted with human MM1S cells assessed as mouse survival at 25 mg/kg, po qd administered for 10 days co-treated with 50 mg/kg SAHA; format: organism-based; details: in vivo, 240 h
Outline: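 MM1S s.c. xenograft: 10^7 cells in serum-free RPMI 1640, right flank, female NOD/SCID mice aged 5-6 weeks, randomised at 100-200 mm3 (n=6 per group). Oral daily dosing used physiological saline with 2.5% DMSO and 10% cyclodextrin, pH 9; the combination was given as a suspension. Caliper measurements were taken every 2 days. Survivors were counted.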

[22] = biological target: T2, Serine/threonine-protein kinase mTOR; details: MV4-11, 1 to 10 uM; remark: listed apart in the source
MM1.S [23] = assay: Antitumor activity against human MM1S cells xenografted in NOD/SCID mouse assessed as tumor growth inhibition at 25 mg/kg, po qd administered for 10 days and measured every 2 days post last dose in presence of 50 mg/kg SAHA by caliper method relative to control
MM1.S [24] = assay: Induction of apoptosis in human MM1S cells assessed as necrotic cells at 0.3 uM after 48 hrs in presence of 1 uM SAHA by Annexin V-FITC/propidium iodide staining-based flow cytometric analysis (reference value: 0.32%); format: functional
MM1.S [25] = assay: Induction of apoptosis in human MM1S cells assessed as necrotic cells at 1 uM after 48 hrs by Annexin V-FITC/propidium iodide staining-based flow cytometric analysis (reference value: 0.32%); format: functional
MV4-11 [26] = assay: Induction of apoptosis in human MV4-11 cells assessed as early apoptotic cells at 1 uM after 48 hrs by Annexin V-FITC/propidium iodide staining-based flow cytometric analysis (reference value: 10.7%); format: functional
MV4-11 [27] = assay: Induction of apoptosis in human MV4-11 cells assessed as necrotic cells at 0.3 uM after 48 hrs in presence of 1 uM SAHA by Annexin V-FITC/propidium iodide staining-based flow cytometric analysis (reference value: 0.17%); format: functional
MM1.S [28] = assay: Induction of apoptosis in human MM1S cells assessed as late apoptotic cells at 0.3 uM after 48 hrs in presence of 1 uM SAHA by Annexin V-FITC/propidium iodide staining-based flow cytometric analysis (reference value: 0.42%); format: functional
[29] = biological target: T1, PI3-kinase p110-alpha/p85-alpha (Homo sapiens); assay: Inhibition of recombinant human full length N-terminal His-tagged/untagged p110alpha/p85alpha expressed in baculovirus expression system at 100 nM using PIP2 as substrate after 1 hr by Kinase-Glo reagent-based assay relative to control
Outline: (§1)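 PI3Kα (p110α/p85α) incubated with PIP2 substrate and ATP in kinase buffer for 1 h at room temperature. Kinase-Glo reagent was then added for 15 min before luminescence read-out. Inhibition rate at 100 or 1000 nM is the mean of at least two experiments.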

[30] = biological target: T1, PI3-kinase p110-alpha/p85-alpha (Homo sapiens); assay: Inhibition of recombinant human full length N-terminal His-tagged/untagged p110alpha/p85alpha expressed in baculovirus expression system at 1000 nM using PIP2 as substrate after 1 hr by Kinase-Glo reagent-based assay relative to control; outline: as §1

Chain of Histone deacetylase 2 (Q92769 whole entry): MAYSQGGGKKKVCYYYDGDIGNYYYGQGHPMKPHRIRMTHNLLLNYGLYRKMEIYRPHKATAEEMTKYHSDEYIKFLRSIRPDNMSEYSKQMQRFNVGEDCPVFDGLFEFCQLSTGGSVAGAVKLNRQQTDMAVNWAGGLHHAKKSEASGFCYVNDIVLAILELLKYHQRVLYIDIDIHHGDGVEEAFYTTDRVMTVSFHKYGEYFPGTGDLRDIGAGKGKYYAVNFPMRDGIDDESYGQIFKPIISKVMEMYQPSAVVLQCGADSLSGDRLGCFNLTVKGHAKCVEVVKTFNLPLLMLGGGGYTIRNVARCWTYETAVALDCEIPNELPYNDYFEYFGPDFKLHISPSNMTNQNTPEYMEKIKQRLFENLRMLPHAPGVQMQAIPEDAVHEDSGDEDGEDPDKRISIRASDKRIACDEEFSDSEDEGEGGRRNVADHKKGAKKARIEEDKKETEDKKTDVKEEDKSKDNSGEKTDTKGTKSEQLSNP
Chain of Polyamine deacetylase HDAC10 (Q969S8 whole entry): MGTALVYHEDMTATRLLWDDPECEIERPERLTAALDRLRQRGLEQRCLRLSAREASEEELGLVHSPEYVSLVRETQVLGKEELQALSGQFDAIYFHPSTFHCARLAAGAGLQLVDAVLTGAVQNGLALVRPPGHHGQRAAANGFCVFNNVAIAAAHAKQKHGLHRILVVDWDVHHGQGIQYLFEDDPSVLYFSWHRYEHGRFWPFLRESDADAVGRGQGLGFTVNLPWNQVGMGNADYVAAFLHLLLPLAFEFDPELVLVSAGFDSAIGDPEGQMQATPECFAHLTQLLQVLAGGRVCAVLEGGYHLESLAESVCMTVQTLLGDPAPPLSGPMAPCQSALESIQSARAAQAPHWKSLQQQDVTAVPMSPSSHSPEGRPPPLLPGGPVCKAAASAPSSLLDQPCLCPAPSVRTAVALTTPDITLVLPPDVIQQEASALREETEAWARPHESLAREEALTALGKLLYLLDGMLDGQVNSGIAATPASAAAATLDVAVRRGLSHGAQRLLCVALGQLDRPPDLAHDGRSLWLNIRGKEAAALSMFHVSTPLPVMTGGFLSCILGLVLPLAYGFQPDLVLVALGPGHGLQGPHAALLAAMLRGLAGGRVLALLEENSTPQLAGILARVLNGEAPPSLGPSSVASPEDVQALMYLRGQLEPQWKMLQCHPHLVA
Chain of Histone deacetylase 3 (O15379 whole entry): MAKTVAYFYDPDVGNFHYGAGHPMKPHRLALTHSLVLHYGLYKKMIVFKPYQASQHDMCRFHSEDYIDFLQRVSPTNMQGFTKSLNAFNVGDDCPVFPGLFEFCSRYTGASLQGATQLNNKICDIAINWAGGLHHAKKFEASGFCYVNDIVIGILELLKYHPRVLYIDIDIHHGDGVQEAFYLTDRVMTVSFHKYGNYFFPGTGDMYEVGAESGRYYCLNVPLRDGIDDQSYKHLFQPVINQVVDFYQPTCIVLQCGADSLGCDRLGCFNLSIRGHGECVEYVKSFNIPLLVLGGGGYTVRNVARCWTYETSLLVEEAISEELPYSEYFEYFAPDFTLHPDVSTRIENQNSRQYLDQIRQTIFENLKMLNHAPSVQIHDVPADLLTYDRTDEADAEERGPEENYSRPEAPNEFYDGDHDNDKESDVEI
Chain of Histone deacetylase 1 (Q13547 whole entry): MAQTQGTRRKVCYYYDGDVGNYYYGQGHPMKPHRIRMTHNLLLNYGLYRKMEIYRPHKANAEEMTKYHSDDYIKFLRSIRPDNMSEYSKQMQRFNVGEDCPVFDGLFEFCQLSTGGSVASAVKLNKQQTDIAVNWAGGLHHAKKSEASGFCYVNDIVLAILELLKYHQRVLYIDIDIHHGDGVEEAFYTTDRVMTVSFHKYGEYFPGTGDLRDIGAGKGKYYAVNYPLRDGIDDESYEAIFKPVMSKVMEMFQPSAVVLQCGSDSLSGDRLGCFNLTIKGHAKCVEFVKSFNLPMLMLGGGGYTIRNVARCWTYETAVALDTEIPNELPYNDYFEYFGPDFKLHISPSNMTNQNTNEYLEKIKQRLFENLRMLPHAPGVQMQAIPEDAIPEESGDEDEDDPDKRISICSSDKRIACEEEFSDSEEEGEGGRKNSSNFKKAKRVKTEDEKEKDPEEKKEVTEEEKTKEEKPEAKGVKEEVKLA
Chain of Protein deacetylase HDAC6 (Q9UBN7 whole entry): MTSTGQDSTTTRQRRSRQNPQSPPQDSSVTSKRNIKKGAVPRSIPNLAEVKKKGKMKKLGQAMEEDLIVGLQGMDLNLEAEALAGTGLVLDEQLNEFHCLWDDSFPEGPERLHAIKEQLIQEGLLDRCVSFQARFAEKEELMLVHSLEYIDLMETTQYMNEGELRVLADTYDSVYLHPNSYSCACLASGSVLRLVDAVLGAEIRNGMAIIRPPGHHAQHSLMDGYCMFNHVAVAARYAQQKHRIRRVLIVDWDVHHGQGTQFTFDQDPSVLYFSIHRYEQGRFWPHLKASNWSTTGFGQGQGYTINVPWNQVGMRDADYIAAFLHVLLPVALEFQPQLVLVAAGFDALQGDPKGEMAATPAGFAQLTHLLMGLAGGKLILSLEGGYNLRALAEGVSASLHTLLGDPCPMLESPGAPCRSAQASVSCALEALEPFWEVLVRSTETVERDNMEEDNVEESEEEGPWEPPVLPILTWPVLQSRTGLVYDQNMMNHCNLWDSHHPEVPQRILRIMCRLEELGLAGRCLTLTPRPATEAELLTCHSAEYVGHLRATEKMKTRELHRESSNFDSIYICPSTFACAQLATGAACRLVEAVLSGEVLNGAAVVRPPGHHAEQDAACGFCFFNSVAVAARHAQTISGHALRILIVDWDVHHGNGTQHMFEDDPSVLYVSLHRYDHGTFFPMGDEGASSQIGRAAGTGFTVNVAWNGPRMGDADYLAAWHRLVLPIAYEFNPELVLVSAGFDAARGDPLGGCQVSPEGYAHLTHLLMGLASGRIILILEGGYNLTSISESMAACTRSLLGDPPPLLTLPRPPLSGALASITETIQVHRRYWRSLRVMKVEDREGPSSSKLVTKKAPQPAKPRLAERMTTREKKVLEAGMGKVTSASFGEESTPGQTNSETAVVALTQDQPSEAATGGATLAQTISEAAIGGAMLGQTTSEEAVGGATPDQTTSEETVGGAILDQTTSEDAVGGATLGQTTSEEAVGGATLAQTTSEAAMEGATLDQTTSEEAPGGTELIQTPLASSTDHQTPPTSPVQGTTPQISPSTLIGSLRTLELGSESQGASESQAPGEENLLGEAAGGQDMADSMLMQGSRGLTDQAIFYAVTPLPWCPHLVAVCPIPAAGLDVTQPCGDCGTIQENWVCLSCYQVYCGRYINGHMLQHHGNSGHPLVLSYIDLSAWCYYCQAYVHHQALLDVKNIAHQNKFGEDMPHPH
Chain of Histone deacetylase 8 (Q9BY41 whole entry): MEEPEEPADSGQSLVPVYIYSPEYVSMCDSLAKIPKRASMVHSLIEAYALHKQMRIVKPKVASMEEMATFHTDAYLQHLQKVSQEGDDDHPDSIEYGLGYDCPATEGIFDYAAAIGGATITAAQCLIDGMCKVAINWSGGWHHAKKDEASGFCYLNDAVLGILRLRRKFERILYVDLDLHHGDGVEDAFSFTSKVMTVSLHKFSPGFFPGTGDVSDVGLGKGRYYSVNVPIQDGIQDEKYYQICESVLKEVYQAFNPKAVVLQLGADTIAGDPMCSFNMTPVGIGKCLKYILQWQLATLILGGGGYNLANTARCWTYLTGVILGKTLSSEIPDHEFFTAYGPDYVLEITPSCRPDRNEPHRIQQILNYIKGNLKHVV

IC50 (Histone deacetylase 3): 4.21 nM | IC50 (MM1.S [1]): 18.9 nM | IC50 (MCF7): 63.7 nM | IC50 [2]: 1.43 nM | IC50 (HCT-116): 7.1 nM | IC50 (Raji): 7.1 nM | IC50 [3]: 2.43 nM | inhibition [4]: 16% | IC50 [5]: 40 nM | IC50 (Histone deacetylase 1): 0.21 nM | IC50 (Histone deacetylase 8): 35.7 nM | IC50 (Histone deacetylase 2): 1.6 nM | inhibition [6]: 95%
SMILES: Nc1ccc(-c2nc(N3CCOCC3)c3cnn(CCCCCCC(=O)NO)c3n2)cc1

SMILES: CO[C@H]1C[C@@H]2CC[C@@H](C)[C@@](O)(O2)C(=O)C(=O)N2CCCC[C@H]2C(=O)O[C@H]([C@H](C)C[C@@H]2CC[C@@H](O)[C@H](OC)C2)CC(=O)[C@H](C)/C=C(\C)[C@@H](O)[C@@H](OC)C(=O)[C@H](C)C[C@H](C)/C=C/C=C/C=C/1C [SIROLIMUS]
Activity (MV4-11 [7]): 0.6% | IC50 (OCI-AML-3): > 500 nM | Activity (MM1.S [8]): 2.81% | Activity (MV4-11 [9]): 37% | Activity (MV4-11 [10]): 17.1% | IC50 (OCI-AML2): > 500 nM | inhibition [11]: Active | Activity (MM1.S [12]): 53.6% | IC50 (MV4-11 [13]): > 500 nM | Activity (MV4-11 [14]): 5.77% | Activity (MM1.S [15]): 15% | Activity (MM1.S [16]): 0.45% | viability at 1 µM (MM1.S [17]): 96.3% | inhibition [18]: Active | viability at 1 µM (MV4-11 [19]): 78.3% | Activity (MV4-11 [20]): 42.4% | Activity [21]: Non-Toxic | inhibition [22]: Active | TGI (MM1.S [23]): 73.8% | Activity (MM1.S [24]): 1.74% | Activity (MM1.S [25]): 0.47% | Activity (MV4-11 [26]): 15.3% | Activity (MV4-11 [27]): 3.48% | Activity (MM1.S [28]): 29.7%

IC50 (OCI-AML-3): 35.3 nM | IC50 (MM1.S [1]): 62.2 nM | IC50 (OCI-AML2): 8.55 nM | IC50 (MV4-11 [13]): 7.01 nM | inhibition [29]: 52.7% | IC50 (HCT-116): 83.5 nM | IC50 (Raji): 70.4 nM | IC50 [5]: 3.4 nM | inhibition [30]: 98.1%
SMILES: CN1CCN(C(=O)Nc2ccc(-c3nc(N4CCOCC4)c4cnn(CCCCCCC(=O)NO)c4n3)cc2)CC1
